Activity calls are given as the source filed them. No cut-off for these calls is given here.
What was measured:
[1] = target: Neuronal acetylcholine receptor; alpha4/beta4 (Rattus norvegicus) (UniProt P09483+P12392); assay: Potency index, ratio of DHbetaE Ki to test compound Ki for rat alpha4beta4 nAChR; assay type: protein-complex assay
[2] = system: Mus musculus; assay: Anti-depressant like activity in mouse assessed as increase in swimming activity at 10 mg/kg, sc administered 15 mins prior to testing by forced swim test; assay type: functional, organism-based
Procedure, shortened: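 Mice (n = 9–10) placed singly in a 16 cm beaker filled with water to 20 cm at 23.5–24.5 °C. Total swim distance over the 6 min test was recorded by overhead camera. Analysed by one-way ANCOVA, then planned pairwise comparisons of predicted means.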

[3] = target: Nicotinic acetylcholine receptor alpha-4/beta-2 (Mus musculus, UniProt Q8R493+Q9ERK7); assay: Antagonist activity at mouse alpha4beta2 nAChR expressed in HEK293 cells assessed as inhibition of (S)-nicotine-induced […] response measured up to 90 secs by FMP assay; assay type: cell-based
Procedure, shortened: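 Mouse α4β2 nAChR in stably expressing HEK293T cells, FLIPR Membrane Potential Blue assay. IC50 came from concentration-inhibition curves. Means of 3–5 experiments in duplicate.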

[4] = target: T1, Neuronal acetylcholine receptor; alpha3/beta4 (Rattus norvegicus, UniProt P04757+P12392); assay: Antagonist activity at rat alpha3beta4 nAChR expressed in HEK293 cells assessed as inhibition of (S)-nicotine-induced […] response measured up to 90 secs by FMP assay; assay type: cell-based
Procedure, shortened: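 Rat α3β4 nAChR in stably expressing HEK293 cells, FLIPR Membrane Potential Blue assay. Antagonist mode against (S)-nicotine at EC70–EC90. IC50 derived from concentration-inhibition curves. Means of 3–5 experiments in duplicate.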

[5] = target: T2, Neuronal acetylcholine receptor subunit alpha-7 (Homo sapiens, UniProt P36544); assay: Agonist activity at human alpha7 nAChR expressed in HEK293 cells co-expressing Ric-3/NACHO assessed as induction of calcium mobilization measured up to 90 secs in presence of PNU-120596 by FLIPR assay; assay type: cell-based
Procedure, shortened: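 Human α7 nAChR stably co-expressed with Ric-3 and NACHO in HEK293 cells, Ca2+/Fluo-4 fluorescence assay. Assay buffer held 3 μM PNU-120596 (α7 PAM) to slow desensitization. Agonist concentration-response curves gave EC50 and Rmax. Means of 3–5 experiments run in duplicate.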

[6] = Selectivity ratio of IC50 for rat alpha3beta4 nAChR to IC50 for mouse alpha4beta2 nAChR
[7] = target: Neuronal acetylcholine receptor; alpha4/beta4 (Rattus norvegicus, UniProt P09483+P12392); assay: Displacement of [3H]epibatidine from rat alpha4beta4 nAChR expressed in HEK293 cell membranes after 4 hrs by scintillation counting method
Procedure, shortened: (§1)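 Membranes from HEK293 lines stably expressing α3β4, α4β4 or α4β2 nAChR, [3H]epibatidine competition binding. Ki came from concentration-inhibition curves. Means of 3–5 experiments in duplicate.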

[8] = target: Neuronal acetylcholine receptor; alpha4/beta2 (Rattus norvegicus) (UniProt P09483+P12390); assay: Potency index, ratio of DHbetaE Ki to test compound Ki for rat alpha4beta2 nAChR; assay type: protein-complex assay
[9] = target: Neuronal acetylcholine receptor; alpha3/beta4 (Rattus norvegicus) (UniProt P04757+P12392); assay: Potency index, ratio of DHbetaE Ki to test compound Ki for rat alpha3beta4 nAChR; assay type: protein-complex assay
[10] = target: Neuronal acetylcholine receptor; alpha4/beta2 (Rattus norvegicus, UniProt P09483+P12390); assay: Displacement of [3H]epibatidine from rat alpha4beta2 nAChR expressed in HEK293 cell membranes after 4 hrs by scintillation counting method; procedure, shortened: as §1
[11] = target: T1, Neuronal acetylcholine receptor; alpha3/beta4; assay: Displacement of [3H]epibatidine from rat alpha3beta4 nAChR expressed in HEK293 cell membranes after 4 hrs by scintillation counting method; procedure, shortened: as §1
[12] = system: Mus musculus; assay: Anti-depressant like activity in sc dosed mouse assessed as increase in swimming activity administered 15 mins prior to testing by forced swim test; assay type: functional, organism-based
Procedure, shortened: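 Mouse forced swim test, n = 9–10 per group, doses 1, 3 and 10 mg/kg. Each mouse was placed in a 16 cm diameter beaker with 20 cm of water at 23.5–24.5 °C for 6 min. Camera-tracked total swim distance was scored after the first minute. Analysed by one-way ANCOVA with planned pairwise comparisons.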

[13] = target: T2, Neuronal acetylcholine receptor subunit alpha-7; assay: Agonist activity at human alpha7 nAChR expressed in HEK293 cells co-expressing Ric-3/NACHO assessed as induction of calcium mobilization at 10 uM measured up to 90 secs in presence of PNU-120596 by FLIPR assay; assay type: cell-based
[14] = target: Neuronal acetylcholine receptor; alpha4/beta2 (Homo sapiens, UniProt P17787+P43681); assay: Displacement of [3H]cytisine from human alpha4beta2 nAChR expressed in human SH-EP1 cell membranes after 75 mins by liquid scintillation spectrometry
[15] = target: T2, Neuronal acetylcholine receptor subunit alpha-7; assay: Agonist activity at human alpha7 nAChR expressed in HEK293 cells co-expressing Ric-3/NACHO assessed as induction of calcium mobilization at >= 10 uM measured up to 90 secs in presence of PNU-120596 by FLIPR assay; assay type: cell-based
[16] = target: T2, Neuronal acetylcholine receptor subunit alpha-7; assay: Agonist activity at human alpha7 nAChR expressed in HEK293 cells co-expressing Ric-3/NACHO assessed as induction of calcium mobilization at 1 to 3 uM measured up to 90 secs in presence of PNU-120596 by FLIPR assay; assay type: cell-based
[17] = target: T2, Neuronal acetylcholine receptor subunit alpha-7; assay: Agonist activity at human alpha7 nAChR expressed in HEK293 cells co-expressing Ric-3/NACHO assessed as induction of calcium mobilization at 0.3 to 3 uM measured up to 90 secs in presence of PNU-120596 by FLIPR assay; assay type: cell-based

Sequence of Neuronal acetylcholine receptor; alpha4/beta4 (P09483 whole entry): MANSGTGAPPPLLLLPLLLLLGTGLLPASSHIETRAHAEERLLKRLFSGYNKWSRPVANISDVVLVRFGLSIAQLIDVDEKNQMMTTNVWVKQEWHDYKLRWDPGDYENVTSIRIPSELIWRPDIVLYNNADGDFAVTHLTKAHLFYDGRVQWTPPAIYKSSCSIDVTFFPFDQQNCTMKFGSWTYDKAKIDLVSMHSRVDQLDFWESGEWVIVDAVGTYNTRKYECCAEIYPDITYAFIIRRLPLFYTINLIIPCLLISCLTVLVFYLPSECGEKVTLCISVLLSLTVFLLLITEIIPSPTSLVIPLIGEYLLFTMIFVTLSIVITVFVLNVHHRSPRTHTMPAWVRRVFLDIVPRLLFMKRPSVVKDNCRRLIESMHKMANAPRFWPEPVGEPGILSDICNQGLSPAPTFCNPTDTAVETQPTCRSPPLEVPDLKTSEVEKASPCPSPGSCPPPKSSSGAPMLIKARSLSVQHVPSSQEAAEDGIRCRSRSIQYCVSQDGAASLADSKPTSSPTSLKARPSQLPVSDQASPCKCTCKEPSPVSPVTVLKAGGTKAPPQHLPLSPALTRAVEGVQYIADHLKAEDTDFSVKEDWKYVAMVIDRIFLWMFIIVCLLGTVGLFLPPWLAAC
Sequence of Neuronal acetylcholine receptor; alpha4/beta4 (P12392 whole entry): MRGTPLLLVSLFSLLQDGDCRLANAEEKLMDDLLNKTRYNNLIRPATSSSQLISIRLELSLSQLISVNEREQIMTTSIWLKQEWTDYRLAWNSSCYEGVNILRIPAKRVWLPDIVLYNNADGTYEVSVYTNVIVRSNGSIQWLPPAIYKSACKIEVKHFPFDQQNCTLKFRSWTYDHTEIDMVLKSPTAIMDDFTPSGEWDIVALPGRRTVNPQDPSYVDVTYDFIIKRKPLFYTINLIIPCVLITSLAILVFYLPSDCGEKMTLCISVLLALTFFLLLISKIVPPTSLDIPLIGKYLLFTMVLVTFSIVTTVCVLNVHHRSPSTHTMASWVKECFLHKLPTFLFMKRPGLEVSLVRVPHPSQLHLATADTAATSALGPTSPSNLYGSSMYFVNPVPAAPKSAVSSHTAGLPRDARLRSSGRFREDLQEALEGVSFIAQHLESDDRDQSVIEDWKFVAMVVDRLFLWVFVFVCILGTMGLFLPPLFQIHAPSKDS
Sequence of Neuronal acetylcholine receptor; alpha4/beta2 (Rattus norvegicus, UniProt P09483+P12390) (P09483 whole entry): as the sequence (P09483 whole entry) above
Sequence of Neuronal acetylcholine receptor; alpha4/beta2 (Rattus norvegicus, UniProt P09483+P12390) (P12390 whole entry): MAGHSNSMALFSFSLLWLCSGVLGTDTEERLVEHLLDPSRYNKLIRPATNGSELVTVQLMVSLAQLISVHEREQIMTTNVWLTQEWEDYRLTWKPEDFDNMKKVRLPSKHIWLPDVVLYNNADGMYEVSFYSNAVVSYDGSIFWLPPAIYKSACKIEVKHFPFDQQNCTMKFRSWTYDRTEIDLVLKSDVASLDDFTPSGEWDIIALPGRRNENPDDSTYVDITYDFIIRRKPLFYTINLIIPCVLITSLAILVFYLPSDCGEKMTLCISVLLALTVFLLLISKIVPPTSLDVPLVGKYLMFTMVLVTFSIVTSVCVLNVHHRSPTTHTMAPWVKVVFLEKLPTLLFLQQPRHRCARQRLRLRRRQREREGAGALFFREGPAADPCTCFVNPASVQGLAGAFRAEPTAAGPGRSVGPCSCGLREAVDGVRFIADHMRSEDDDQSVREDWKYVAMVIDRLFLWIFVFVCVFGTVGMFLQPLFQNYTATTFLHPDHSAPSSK
T2 sequence (P36544 whole entry): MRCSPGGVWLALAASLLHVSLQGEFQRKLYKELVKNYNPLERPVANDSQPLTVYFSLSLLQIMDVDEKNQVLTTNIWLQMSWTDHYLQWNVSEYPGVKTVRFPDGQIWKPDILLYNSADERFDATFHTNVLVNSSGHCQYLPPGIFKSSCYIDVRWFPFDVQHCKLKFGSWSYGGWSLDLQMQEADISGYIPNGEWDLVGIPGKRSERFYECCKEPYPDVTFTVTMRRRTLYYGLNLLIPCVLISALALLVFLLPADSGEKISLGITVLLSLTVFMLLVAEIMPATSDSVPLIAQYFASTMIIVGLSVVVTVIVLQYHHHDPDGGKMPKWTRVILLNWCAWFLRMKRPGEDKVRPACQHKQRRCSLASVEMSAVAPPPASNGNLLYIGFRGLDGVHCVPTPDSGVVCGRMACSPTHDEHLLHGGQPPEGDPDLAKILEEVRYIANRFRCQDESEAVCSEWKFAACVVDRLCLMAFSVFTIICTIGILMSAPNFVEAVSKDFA
Sequence of Nicotinic acetylcholine receptor alpha-4/beta-2 (Q9ERK7 whole entry): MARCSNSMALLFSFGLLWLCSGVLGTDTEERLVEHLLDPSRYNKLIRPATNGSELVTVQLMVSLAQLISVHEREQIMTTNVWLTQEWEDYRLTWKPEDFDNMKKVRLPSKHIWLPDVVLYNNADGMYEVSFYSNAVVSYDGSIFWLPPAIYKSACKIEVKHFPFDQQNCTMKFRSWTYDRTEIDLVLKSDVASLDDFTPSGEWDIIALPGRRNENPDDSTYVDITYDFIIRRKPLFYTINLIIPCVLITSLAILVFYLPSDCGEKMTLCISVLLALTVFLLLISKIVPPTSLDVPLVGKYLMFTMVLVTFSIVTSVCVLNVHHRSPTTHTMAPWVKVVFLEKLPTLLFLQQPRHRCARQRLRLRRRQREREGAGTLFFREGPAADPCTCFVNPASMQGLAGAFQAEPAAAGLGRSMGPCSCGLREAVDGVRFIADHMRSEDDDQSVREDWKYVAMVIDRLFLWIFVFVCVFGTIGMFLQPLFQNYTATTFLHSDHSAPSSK
Sequence of Nicotinic acetylcholine receptor alpha-4/beta-2 (Q8R493 whole entry): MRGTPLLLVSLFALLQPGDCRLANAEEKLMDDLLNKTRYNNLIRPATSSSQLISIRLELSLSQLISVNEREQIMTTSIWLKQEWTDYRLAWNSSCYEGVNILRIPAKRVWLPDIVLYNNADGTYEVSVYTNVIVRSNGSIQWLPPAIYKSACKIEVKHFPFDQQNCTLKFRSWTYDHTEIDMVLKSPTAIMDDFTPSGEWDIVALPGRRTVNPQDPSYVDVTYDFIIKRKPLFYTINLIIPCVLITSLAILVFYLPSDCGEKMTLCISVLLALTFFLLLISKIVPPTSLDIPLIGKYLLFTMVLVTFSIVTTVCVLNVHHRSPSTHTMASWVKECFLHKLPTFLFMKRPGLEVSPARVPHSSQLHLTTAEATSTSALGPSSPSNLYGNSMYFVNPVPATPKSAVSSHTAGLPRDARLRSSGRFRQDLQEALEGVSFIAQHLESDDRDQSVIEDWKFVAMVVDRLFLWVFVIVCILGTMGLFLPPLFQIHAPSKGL
T1 sequence (P04757 whole entry): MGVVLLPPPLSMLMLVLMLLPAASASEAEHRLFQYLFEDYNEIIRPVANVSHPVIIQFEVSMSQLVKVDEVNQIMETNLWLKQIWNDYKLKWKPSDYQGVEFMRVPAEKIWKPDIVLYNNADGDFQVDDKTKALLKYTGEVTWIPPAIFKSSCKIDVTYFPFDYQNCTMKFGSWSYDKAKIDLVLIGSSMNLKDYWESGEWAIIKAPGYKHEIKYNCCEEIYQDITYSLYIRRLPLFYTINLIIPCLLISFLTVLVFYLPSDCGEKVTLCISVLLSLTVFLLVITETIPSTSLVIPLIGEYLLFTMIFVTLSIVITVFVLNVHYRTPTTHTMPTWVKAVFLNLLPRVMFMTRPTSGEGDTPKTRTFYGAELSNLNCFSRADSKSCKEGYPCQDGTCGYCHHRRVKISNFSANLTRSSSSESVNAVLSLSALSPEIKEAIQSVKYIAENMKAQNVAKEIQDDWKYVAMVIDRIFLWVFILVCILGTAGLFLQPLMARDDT
T1 sequence (P12392 whole entry): as the sequence (P12392 whole entry) above
Sequence of Neuronal acetylcholine receptor; alpha4/beta2 (Homo sapiens, UniProt P17787+P43681) (P17787 whole entry): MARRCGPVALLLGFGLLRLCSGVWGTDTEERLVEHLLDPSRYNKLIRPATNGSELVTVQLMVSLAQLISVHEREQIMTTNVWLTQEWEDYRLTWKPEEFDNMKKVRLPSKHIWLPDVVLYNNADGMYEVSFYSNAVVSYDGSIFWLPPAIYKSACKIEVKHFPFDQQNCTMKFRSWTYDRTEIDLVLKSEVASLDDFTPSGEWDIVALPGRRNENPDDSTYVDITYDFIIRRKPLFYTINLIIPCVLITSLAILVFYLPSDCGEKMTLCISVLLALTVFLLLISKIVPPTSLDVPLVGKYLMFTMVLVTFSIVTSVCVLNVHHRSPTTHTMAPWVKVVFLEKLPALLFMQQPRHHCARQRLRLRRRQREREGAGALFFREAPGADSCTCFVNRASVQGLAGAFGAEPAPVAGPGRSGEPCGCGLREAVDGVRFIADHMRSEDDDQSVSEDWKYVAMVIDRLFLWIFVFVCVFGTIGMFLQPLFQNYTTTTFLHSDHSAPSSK
Sequence of Neuronal acetylcholine receptor; alpha4/beta2 (Homo sapiens, UniProt P17787+P43681) (P43681 whole entry): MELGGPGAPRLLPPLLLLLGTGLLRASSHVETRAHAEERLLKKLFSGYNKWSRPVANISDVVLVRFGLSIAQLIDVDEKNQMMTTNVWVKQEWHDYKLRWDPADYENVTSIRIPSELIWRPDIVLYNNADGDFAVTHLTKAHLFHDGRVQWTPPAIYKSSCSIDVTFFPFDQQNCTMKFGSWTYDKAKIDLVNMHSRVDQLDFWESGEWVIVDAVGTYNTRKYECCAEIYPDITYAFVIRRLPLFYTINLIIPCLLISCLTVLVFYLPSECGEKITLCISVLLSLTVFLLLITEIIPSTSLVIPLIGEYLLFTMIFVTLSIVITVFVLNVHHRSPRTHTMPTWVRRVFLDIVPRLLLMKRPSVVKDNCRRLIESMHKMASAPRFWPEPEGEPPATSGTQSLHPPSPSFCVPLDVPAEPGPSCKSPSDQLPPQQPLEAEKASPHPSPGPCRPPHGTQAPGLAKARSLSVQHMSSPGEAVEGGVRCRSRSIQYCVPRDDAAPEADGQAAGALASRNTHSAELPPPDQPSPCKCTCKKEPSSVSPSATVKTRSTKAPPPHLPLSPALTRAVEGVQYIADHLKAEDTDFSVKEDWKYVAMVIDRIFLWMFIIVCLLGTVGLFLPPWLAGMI

| Compound | Ratio Ki [1] | Activity [2] | IC50 [3] [µM] | IC50 [4] [µM] | EC50 [5] [µM] | Ratio IC50 [6] | Ki [7] [µM] | Ratio Ki [8] | Ratio Ki [9] | Ki [10] [µM] | Ki [11] [µM] | Activity [12] | Activity [13] | Ki [14] [µM] | Activity [15] | Activity [16] | Activity [17] |
| --- | --- | --- | --- | --- | --- | --- | --- | --- | --- | --- | --- | --- | --- | --- | --- | --- | --- |
| C[N+]12CCC[C@@H]1c1cc3c(cc1CC2)OCO3 (stereo partly drawn) | 10 | Active | 0.22 | 50 | 1.6 | 230 | 2.7 | 10 | 10 | 0.045 | 11 |  |  |  |  |  |  |
| c1c2c(cc3c1OCO3)[C@H]1CCCN1CC2 |  |  | 1.3 | > 100 |  |  | 6.6 |  |  | 0.17 | 100 | Dose-dependent effect | Active |  |  |  |  |
| COc1ccc(CC2c3cc(OC)c(OC)cc3CC[N+]2(C)C)cc1OC (stereo not drawn) |  |  | > 100 | > 100 |  |  | > 100 |  |  | > 100 | > 100 |  | Active |  |  |  |  |
| COc1cc2c(cc1O)CCN1CC=C3C=C[C@H](OC)C[C@]321 [ERYSODINE] |  |  |  |  |  |  |  |  |  |  |  |  |  | 0.05 |  |  |  |
| COc1cc2c(cc1OCc1ccccc1)CC[N+](C)(C)C2 |  |  | 7.2 | > 300 |  |  | 50 |  |  | 0.47 | 30 |  |  |  | inactive | Dose-dependent effect | Dose-dependent effect |

Reference: ChEMBL document CHEMBL4052830, “Dual Nicotinic Acetylcholine Receptor α4β2 Antagonists/α7 Agonists: Synthesis, Docking Studies, and Pharmacological Evaluation of Tetrahydroisoquinolines and Tetrahydroisoquinolinium Salts” (J Med Chem, 2018)
